Data taken from ChEMBL document CHEMBL2010797, “Exploring aigialomycin d and its analogues as protein kinase inhibitors for cancer targets” (ACS Med Chem Lett, 2011).

Experiments:
[1] = Inhibition of MAP
[2] = target: Cyclin-dependent kinase 2/cyclin A (Homo sapiens) (UniProt P24941+P20248+P78396); experiment: Inhibition of CDK2/cyclin A using 5-FAM-GGGPATPKKAKKL-COOH as substrate at 10 uM after 1 hr by IMAP assay; type: protein-complex assay
Outline: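 IMAP fluorescence-polarization enzyme assay on CDK2/cyclin A, testing competition at the ATP site. Compounds tested at 10 μM, with purvalanol A at 1 μM as reference. Percent inhibition is the average ± SD of three independent experiments, or the mean of two for some compounds.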

[3] = target: Cyclin-dependent kinase 2/cyclin A (Homo sapiens, UniProt P24941); experiment: Inhibition of CDK2/cyclin A using 5-FAM-GGGPATPKKAKKL-COOH as substrate after 1 hr by IMAP assay; type: protein-complex assay
Outline: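 IMAP fluorescence-polarization assay on CDK2/cyclin A. IC50 taken from dose–response curves, given as average ± SD of three independent experiments, or the mean of two for one compound.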

[4] = target: T1, MAP kinase-interacting serine/threonine-protein kinase 2 (Homo sapiens, UniProt Q9HBH9); experiment: Inhibition of MNK2 using 5-FAM-TATKSGSTTKNRFVV-NH2 as substrate preincubated for 1 hr prior substrate addition measured after 2 hrs by IMAP assay
Target sequence in this assay (Q9HBH9 whole entry): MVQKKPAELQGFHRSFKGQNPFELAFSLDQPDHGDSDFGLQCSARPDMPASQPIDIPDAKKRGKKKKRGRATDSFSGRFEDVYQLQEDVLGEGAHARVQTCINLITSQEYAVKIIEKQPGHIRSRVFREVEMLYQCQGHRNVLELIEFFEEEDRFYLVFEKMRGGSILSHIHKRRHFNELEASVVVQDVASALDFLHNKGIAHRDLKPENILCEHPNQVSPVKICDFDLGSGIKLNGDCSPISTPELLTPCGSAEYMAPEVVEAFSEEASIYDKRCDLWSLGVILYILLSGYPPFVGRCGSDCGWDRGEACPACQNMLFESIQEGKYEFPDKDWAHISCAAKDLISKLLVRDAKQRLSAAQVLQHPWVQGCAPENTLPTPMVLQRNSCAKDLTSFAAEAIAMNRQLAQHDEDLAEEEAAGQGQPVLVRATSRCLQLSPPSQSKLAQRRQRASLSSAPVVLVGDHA

[5] = target: Cyclin-dependent kinase 1 (Homo sapiens, UniProt P06493); experiment: Inhibition of CDK1
Chain of Cyclin-dependent kinase 1 (P06493 whole entry): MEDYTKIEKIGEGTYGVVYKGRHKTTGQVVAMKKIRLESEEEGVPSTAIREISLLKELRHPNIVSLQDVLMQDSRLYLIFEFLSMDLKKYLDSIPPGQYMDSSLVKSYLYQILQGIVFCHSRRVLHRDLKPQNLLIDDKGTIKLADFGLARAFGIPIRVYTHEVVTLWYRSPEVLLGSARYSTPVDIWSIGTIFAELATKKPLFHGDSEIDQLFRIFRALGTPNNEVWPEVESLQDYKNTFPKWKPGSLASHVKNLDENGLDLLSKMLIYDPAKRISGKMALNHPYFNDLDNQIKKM

[6] = target: Cyclin-dependent kinase 5 (Homo sapiens, UniProt Q00535); experiment: Inhibition of CDK5
Chain of Cyclin-dependent kinase 5 (Q00535 whole entry): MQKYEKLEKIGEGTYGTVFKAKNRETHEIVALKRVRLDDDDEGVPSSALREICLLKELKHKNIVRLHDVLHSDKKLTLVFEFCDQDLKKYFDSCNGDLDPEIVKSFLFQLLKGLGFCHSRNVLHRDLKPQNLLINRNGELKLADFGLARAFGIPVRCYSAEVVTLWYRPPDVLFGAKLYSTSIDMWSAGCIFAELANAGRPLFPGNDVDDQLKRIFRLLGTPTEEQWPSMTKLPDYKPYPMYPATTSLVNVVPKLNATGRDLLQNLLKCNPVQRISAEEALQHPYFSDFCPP

[7] = target: Tyrosine-protein kinase receptor UFO (Homo sapiens) (UniProt P30530); experiment: Inhibition of AXL assessed as enzyme activity at 10 uM relative to control; design: scale not given: the % may be the effect or the level left
Outline: (§1)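 Single-point test at 10 μM in a 96-kinase screening panel. Reported as % of a DMSO negative control, where a lower value means stronger inhibition.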

[8] = target: T2, Tyrosine-protein kinase receptor UFO (Homo sapiens, UniProt P30530); experiment: Inhibition of AXL
T2 sequence (P30530 whole entry): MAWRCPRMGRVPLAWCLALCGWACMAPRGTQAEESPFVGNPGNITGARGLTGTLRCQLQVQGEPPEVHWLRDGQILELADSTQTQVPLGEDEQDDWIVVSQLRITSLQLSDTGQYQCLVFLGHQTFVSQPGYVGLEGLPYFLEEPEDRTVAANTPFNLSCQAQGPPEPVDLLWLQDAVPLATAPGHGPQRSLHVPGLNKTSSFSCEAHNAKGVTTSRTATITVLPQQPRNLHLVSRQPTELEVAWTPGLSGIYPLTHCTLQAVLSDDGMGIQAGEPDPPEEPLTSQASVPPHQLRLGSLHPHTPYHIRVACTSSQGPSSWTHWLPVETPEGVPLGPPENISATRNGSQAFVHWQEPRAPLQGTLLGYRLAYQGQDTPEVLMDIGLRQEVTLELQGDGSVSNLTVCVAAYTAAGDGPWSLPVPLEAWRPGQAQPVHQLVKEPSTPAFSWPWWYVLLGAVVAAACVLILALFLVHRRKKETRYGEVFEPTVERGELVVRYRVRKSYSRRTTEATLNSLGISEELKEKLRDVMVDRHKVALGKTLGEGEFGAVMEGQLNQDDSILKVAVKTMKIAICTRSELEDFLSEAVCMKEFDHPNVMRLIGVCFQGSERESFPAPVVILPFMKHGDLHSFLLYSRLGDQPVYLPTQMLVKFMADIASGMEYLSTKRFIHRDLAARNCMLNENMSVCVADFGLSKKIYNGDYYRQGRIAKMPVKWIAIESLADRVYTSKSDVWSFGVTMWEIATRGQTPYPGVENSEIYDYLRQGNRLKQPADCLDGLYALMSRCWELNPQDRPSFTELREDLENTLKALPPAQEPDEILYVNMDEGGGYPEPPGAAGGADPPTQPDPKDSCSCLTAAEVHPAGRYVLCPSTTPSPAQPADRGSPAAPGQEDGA

[9] = target: Receptor-type tyrosine-protein kinase FLT3 (Homo sapiens) (UniProt P36888); experiment: Inhibition of FLT3 assessed as enzyme activity at 10 uM relative to control; design: scale not given: the % may be the effect or the level left; outline: as §1
[10] = target: T3, Receptor-type tyrosine-protein kinase FLT3 (Homo sapiens, UniProt P36888); experiment: Inhibition of FLT3
T3 sequence (P36888 whole entry): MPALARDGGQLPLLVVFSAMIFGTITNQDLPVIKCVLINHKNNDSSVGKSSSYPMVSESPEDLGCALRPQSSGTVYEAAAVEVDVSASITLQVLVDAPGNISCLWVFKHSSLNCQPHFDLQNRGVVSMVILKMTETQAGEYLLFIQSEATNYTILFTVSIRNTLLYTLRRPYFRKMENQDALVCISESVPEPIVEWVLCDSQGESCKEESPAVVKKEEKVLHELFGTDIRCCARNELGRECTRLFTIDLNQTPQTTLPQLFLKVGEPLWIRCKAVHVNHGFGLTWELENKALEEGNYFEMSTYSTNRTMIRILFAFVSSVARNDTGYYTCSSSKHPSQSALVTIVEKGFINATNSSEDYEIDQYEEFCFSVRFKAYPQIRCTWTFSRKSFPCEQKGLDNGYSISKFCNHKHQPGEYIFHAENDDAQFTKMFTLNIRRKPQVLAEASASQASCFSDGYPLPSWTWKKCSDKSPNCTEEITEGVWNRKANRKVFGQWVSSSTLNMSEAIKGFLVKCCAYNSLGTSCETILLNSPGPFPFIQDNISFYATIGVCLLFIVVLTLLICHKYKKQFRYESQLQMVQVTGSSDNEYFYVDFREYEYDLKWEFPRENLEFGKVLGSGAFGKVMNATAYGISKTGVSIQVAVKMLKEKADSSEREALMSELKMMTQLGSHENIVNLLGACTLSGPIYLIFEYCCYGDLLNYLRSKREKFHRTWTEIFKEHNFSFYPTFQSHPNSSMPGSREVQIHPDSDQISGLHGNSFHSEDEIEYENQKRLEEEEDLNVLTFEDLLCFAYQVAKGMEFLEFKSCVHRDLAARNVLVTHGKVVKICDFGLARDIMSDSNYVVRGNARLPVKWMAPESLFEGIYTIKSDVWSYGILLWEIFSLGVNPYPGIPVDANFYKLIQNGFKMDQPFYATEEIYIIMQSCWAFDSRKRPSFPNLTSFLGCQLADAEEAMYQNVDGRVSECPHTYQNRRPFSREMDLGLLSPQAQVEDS

[11] = target: T1, MAP kinase-interacting serine/threonine-protein kinase 2; experiment: Inhibition of MNK2 assessed as enzyme activity at 10 uM relative to control; design: scale not given: the % may be the effect or the level left; outline: as §1
Target sequence in this assay (Q9HBH9 whole entry, looked up): as the sequence (Q9HBH9 whole entry) above

[12] = target: T1, MAP kinase-interacting serine/threonine-protein kinase 2; experiment: Inhibition of MNK2
Target sequence in this assay (Q9HBH9 whole entry): as above

[13] = target: T4, Serine/threonine-protein kinase PLK4 (Homo sapiens) (UniProt O00444); experiment: Inhibition of PLK4 assessed as enzyme activity at 10 uM relative to control; design: scale not given: the % may be the effect or the level left; outline: as §1
T4 sequence (whole entry): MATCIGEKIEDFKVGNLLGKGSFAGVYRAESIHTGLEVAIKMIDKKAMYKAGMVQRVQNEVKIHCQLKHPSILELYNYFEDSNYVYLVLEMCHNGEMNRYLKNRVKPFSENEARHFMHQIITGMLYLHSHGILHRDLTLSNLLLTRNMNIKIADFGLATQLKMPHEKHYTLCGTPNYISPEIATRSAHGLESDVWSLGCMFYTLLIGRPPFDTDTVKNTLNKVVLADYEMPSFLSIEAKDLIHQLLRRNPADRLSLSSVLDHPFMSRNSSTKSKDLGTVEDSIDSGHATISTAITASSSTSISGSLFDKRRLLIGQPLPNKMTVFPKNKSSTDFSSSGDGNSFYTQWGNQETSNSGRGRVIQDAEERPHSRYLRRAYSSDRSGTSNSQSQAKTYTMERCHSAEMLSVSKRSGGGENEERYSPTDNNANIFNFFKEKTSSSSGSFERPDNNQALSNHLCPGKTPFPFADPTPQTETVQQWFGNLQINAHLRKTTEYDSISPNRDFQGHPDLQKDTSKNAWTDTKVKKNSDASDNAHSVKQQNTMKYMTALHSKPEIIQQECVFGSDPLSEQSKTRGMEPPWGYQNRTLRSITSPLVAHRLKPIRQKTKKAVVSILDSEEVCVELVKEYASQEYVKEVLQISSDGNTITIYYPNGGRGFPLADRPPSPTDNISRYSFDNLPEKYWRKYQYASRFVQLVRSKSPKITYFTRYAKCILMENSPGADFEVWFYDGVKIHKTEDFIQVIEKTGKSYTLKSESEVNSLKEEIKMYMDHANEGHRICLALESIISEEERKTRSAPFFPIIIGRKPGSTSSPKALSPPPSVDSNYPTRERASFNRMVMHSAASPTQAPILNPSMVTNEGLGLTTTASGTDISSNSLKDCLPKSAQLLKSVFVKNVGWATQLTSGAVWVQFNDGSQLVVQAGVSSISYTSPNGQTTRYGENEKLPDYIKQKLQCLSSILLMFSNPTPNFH

[14] = target: T5, Serine/threonine-protein kinase PLK4 (Homo sapiens, UniProt O00444); experiment: Inhibition of PLK4
T5 sequence (O00444 whole entry): T4 sequence (whole entry)

[15] = target: T6, Protein kinase C epsilon type (Homo sapiens) (UniProt Q02156); experiment: Inhibition of PRKCE assessed as enzyme activity at 10 uM relative to control; design: scale not given: the % may be the effect or the level left; outline: as §1
T6 sequence (whole entry): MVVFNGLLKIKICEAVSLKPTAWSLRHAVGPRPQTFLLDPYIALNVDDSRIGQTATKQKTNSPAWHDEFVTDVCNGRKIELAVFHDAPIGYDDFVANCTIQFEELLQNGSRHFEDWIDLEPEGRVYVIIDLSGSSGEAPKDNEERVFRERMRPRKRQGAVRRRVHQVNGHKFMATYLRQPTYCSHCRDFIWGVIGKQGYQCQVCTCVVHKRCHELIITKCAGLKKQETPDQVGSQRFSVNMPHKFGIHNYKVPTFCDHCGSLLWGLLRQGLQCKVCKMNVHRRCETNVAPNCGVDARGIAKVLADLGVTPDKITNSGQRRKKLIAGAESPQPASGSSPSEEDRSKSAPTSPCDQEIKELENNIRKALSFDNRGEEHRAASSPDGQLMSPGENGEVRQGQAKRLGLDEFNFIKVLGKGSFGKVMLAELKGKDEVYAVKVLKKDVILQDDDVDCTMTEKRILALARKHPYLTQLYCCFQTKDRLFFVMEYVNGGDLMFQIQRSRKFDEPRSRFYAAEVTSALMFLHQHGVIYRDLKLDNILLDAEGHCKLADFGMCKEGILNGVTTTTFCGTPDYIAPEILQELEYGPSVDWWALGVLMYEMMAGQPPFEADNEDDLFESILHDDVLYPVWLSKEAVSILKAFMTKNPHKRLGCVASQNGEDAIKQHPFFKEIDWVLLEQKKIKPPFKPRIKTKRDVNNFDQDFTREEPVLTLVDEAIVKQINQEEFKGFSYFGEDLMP

[16] = target: T7, Protein kinase C epsilon type (Homo sapiens, UniProt Q02156); experiment: Inhibition of PRKCE
T7 sequence (Q02156 whole entry): T6 sequence (whole entry)

[17] = target: MAP kinase-interacting serine/threonine-protein kinase 1 (Homo sapiens, UniProt Q9BUB5); experiment: Inhibition of MNK1
Chain of MAP kinase-interacting serine/threonine-protein kinase 1 (Q9BUB5 whole entry): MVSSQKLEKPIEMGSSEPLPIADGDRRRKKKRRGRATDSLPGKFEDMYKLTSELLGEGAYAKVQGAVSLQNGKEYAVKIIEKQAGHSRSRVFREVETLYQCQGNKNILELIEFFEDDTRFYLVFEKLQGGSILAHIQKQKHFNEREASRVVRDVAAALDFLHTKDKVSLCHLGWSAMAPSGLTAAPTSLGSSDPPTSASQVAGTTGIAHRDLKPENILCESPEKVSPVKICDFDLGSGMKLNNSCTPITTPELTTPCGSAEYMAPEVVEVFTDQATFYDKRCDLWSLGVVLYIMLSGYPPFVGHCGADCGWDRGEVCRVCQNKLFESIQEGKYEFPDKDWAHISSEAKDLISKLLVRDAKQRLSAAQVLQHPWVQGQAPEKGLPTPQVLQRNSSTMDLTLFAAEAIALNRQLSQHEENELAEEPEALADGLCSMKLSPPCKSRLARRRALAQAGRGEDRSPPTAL

[18] = Inhibition of MEK

Work on `COc1cc(O)c2c(c1)[C@H]1O[C@@H]1C[C@H](O)[C@H](O)C(=O)/C=C\C[C@H](C)OC2=O` yielded an INH [1] of 17 nM.
In the case of `COc1cc(O)c2c(c1)/C=C/CC[C@H](O)[C@H](O)/C=C/C[C@H](C)OC2=O`, the inhibition [2] is reported as 49%, the IC50 [3] is reported as 19 µM and the IC50 [4] is reported as greater than 10 µM.
`C[C@H]1CCC[C@@H](O)[C@@H](O)CCC(O)Cc2cc(O)cc(O)c2C(=O)O1` (mixture of isomers) showed an inhibition [2] of 6% and an IC50 [4] greater than 10 µM.
Compound `CC(C)[C@H](CO)Nc1nc(Nc2cccc(Cl)c2)c2ncn(C(C)C)c2n1` has an inhibition [2] of 94%.
In the case of `O=C1OCC/C=C/[C@@H](O)[C@@H](O)CC/C=C/c2cc(O)cc(O)c21`, the inhibition [2] is reported as 38% and the IC50 [4] is reported as greater than 10 µM.
In the case of `C[C@H]1C/C=C/[C@@H](O)[C@@H](O)CC/C=C/c2cc(O)cc(O)c2C(=O)O1` [AIGIALOMYCIN D], the IC50 [5] is reported as 6 µM, the IC50 [6] is reported as 6 µM and the inhibition [2] is reported as 55%. For the same compound, the IC50 [3] was 21 µM, the Activity [7] was 4.7% and the Kd [8] was 1 µM. It also gave an Activity [9] of 7.1%, a Kd [10] of 0.3 µM and an Activity [11] of 0.15%. For the same compound, the Kd [12] was 0.16 µM, the Activity [13] was 9.6% and the Kd [14] was 0.26 µM. The Activity [15] was 7.2%, the Kd [16] was 12 µM and the IC50 [4] was 0.45 µM. For the same compound, the IC50 [17] was 40 µM.
Compound `C[C@H]1C/C=C/[C@@H](O)[C@@H](O)CCC(=O)Cc2cc(O)cc(O)c2C(=O)O1` has an inhibition [2] of 21% and an IC50 [4] greater than 10 µM.
Work on `COc1cc(O)c2c(c1)CCC[C@H](O)[C@H](O)C(=O)/C=C\C[C@H](C)OC2=O` yielded an INH [18] of 4 nM.
For `C[C@H]1C/C=C/[C@@H](O)[C@@H](O)CCC(=NO)Cc2cc(O)cc(O)c2C(=O)O1` (mixture of isomers), the inhibition [2] was 19% and the IC50 [4] was greater than 10 µM.
In the case of `COc1cc2c(c(OC)c1)C(=O)O[C@@H](C)C/C=C/[C@@H](O)[C@@H](O)CC/C=C/2`, the inhibition [2] is reported as 13% and the IC50 [4] is reported as greater than 10 µM.
